Experiments:
Type in all cases: functional
Mus musculus [1] = assay: L-1210 mouse leukemia life prolongation activity was measured as T/C (mean survival time of treated animals divided by the mean survival time of the controls times 100) at dose 80 mg/kg
Outline: (§1)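 In vivo L-1210 leukemia in mice, run by NCI contractors by standard procedures. Two intraperitoneal doses given, on day 1 and day 5 of the study. Readout is mean survival time of treated animals over that of controls, ×100 (T/C).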

Mus musculus [2] = assay: L-1210 mouse leukemia life prolongation activity was measured as T/C (mean survival time of treated animals divided by the mean survival time of the controls times 100) at dose 10 mg/kg; outline: as §1
Mus musculus [3] = assay: L-1210 mouse leukemia life prolongation activity was measured as T/C (mean survival time of treated animals divided by the mean survival time of the controls times 100) at dose 20 mg/kg; outline: as §1
Mus musculus [4] = assay: L-1210 mouse leukemia life prolongation activity was measured as T/C (mean survival time of treated animals divided by the mean survival time of the controls times 100) at dose 40 mg/kg; outline: as §1
Mus musculus [5] = assay: L-1210 mouse leukemia life prolongation activity was measured as T/C (mean survival time of treated animals divided by the mean survival time of the controls times 100) at dose 5 mg/kg; outline: as §1
Mus musculus [6] = assay: L-1210 mouse leukemia life prolongation activity was measured as T/C (mean survival time of treated animals divided by the mean survival time of the controls times 100) at dose 2.5 mg/kg; outline: as §1
Mus musculus [7] = assay: L-1210 mouse leukemia life prolongation activity was measured as T/C(mean survival time of treated animals divided by the mean survival time of the controls times 100) at dose 2.5 mg/kg; outline: as §1
Mus musculus [8] = assay: L-1210 mouse leukemia life prolongation activity was measured as T/C (mean survival time of treated animals divided by the mean survival time of the controls times 100) at dose 1.25 mg/kg; outline: as §1

**Q.** CC[C@@](O)(C(=O)[O-])c1cc2n(c(=O)c1CO)Cc1cc3ccccc3nc1-2.[Na+] was tested. Which T/C (Mus musculus [1]) did it give?
**A.** The T/C was 215.

**Q.** What about the T/C (Mus musculus [2]) of the same molecule?
**A.** Its T/C is 126.

**Q.** And the T/C (Mus musculus [3])?
**A.** The T/C was 167.

**Q.** And the T/C (Mus musculus [4])?
**A.** Its T/C is 181.

**Q.** What does the source list for CC[C@]1(O)C(=O)OCc2c1cc1n(c2=O)Cc2cc3ccccc3nc2-1?
**A.** T/C (Mus musculus [5]): 114; T/C (Mus musculus [6]): 114; T/C (Mus musculus [2]): 118; T/C (Mus musculus [3]): 132

**Q.** How did the T/C (Mus musculus [5]) turn out when CC[C@@]1(O)C(=O)OCc2c1cc1n(c2=O)Cc2cc3ccccc3nc2-1 [CAMPTOTHECIN] was run?
**A.** The T/C was 185.

**Q.** What about the T/C (Mus musculus [7]) of the same molecule?
**A.** Its T/C is 147.

**Q.** What about the T/C (Mus musculus [2]) of the same molecule?
**A.** The T/C was 250.

**Q.** And the T/C (Mus musculus [8])?
**A.** The T/C was 129.

Reference: ChEMBL document CHEMBL1123574, “Plant antitumor agents. 28. Resolution of a key tricyclic synthon, 5'(RS)-1,5-dioxo-5'-ethyl-5'-hydroxy-2'H,5'H,6'H-6'-oxopyrano[3' ,4'- f]delta 6,8-tetrahydro-indolizine: total synthesis and antitumor activity of 20(S)- and 20(R)-camptothecin” (1987)
